# In ChEMBL document CHEMBL4118021, “Studies of TAK1-centered polypharmacology with novel covalent TAK1 inhibitors” (Bioorg Med Chem, 2017):
# Legend:
# [1] = target: T1, Mitogen-activated protein kinase kinase kinase 7 (Homo sapiens) (UniProt O43318); details: 1 uM
# T1 sequence (whole entry): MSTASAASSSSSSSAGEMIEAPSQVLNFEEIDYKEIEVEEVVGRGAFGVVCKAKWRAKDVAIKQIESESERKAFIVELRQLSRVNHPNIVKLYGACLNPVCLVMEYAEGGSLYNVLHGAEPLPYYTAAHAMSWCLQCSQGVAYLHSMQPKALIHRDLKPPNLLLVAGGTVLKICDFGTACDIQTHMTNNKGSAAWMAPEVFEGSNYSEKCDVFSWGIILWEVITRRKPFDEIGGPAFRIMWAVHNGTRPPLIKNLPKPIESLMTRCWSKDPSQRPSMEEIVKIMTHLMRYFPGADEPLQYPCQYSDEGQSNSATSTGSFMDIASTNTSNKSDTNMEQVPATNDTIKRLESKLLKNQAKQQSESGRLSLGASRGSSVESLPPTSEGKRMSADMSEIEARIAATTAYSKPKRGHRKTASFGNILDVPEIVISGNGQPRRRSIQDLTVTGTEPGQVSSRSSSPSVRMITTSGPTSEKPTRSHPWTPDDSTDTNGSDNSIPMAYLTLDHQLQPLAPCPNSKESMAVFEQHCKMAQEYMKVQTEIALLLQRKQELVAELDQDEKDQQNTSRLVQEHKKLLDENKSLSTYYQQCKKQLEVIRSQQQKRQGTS
# [2] = target: Bone morphogenetic protein receptor type-1A (Homo sapiens) (UniProt P36894); experiment: Inhibition of BMPR1A in human SKCO1 cells at 1 uM after 4 hrs using biotin labeled SKNILIK probe by mass-spectrometric analysis relative to control; type: cell-based
# [3] = target: Cyclin-dependent kinase 18 (Homo sapiens) (UniProt Q07002); experiment: Inhibition of PCTAIRE3 in human SKCO1 cells at 1 uM after 4 hrs using biotin labeled SKLTENLVALKEIR probe by mass-spectrometric analysis relative to control; type: cell-based
# How it was run: (§1)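 Live SK-CO-1 cells exposed to compound at 1 μM or DMSO for 4 h (KiNativ). Lysates then labeled with lysine-reactive ATP/ADP-biotin probe, and probe-labeled kinase peptides quantified by mass spectrometry. Percent inhibition of probe-dependent recovery calculated relative to DMSO-treated cells.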
# [4] = target: Dual specificity mitogen-activated protein kinase kinase 1 (Homo sapiens) (UniProt Q02750); experiment: Inhibition of MAP2K1 in human SKCO1 cells at 1 uM after 4 hrs using biotin labeled KLIHLEIKPAIR probe by mass-spectrometric analysis relative to control; type: cell-based; details: pooled result: one value given for 2 cell lines, strains, targets or settings
# [5] = target: Serine/threonine-protein kinase PAK 2 (Homo sapiens) (UniProt Q13177); experiment: Inhibition of PAK2 in human SKCO1 cells at 1 uM after 4 hrs using biotin labeled IGQGASGTVFTATDVALGQEVAIKQINLQK probe by mass-spectrometric analysis relative to control; type: cell-based
# How it was run: as §1
# [6] = target: Serine/threonine-protein kinase Nek4 (Homo sapiens) (UniProt P51957); experiment: Inhibition of NEK4 in human SKCO1 cells at 1 uM after 4 hrs using biotin labeled DLKTQNVFLTR probe by mass-spectrometric analysis relative to control; type: cell-based
# How it was run: as §1
# [7] = target: Serine/threonine-protein kinase Chk2 (Homo sapiens) (UniProt O96017); experiment: Inhibition of CHK2 in human SKCO1 cells at 1 uM after 4 hrs using biotin labeled DLKPENVLLSSQEEDCLIK probe by mass-spectrometric analysis relative to control; type: cell-based
# [8] = target: Ribosomal protein S6 kinase (Homo sapiens) (UniProt P51812+Q9UBS0+O75676+Q15349+O75582+P23443+Q9UK32+Q15418); experiment: Inhibition of p70S6K in human SKCO1 cells at 1 uM after 4 hrs using biotin labeled DLKPENIMLNHQGHVK probe by mass-spectrometric analysis relative to control; type: cell-based
# How it was run: as §1
# [9] = target: Aurora kinase B (Homo sapiens) (UniProt Q96GD4); experiment: Inhibition of AurB in human SKCO1 cells at 1 uM after 4 hrs using biotin labeled SHFIVALKVLFK probe by mass-spectrometric analysis relative to control; type: cell-based
# [10] = target: Serine/threonine-protein kinase 32C (Homo sapiens) (UniProt Q86UX6); experiment: Inhibition of YANK3 in human SKCO1 cells at 1 uM after 4 hrs using biotin labeled DVKPDNILLDER probe by mass-spectrometric analysis relative to control; type: cell-based
# How it was run: as §1
# [11] = target: Serine/threonine-protein kinase VRK2 (Homo sapiens) (UniProt Q86Y07); experiment: Inhibition of VRK2 in human SKCO1 cells at 1 uM after 4 hrs using biotin labeled MLDVLEYIHENEYVHGDIKAANLLLYK probe by mass-spectrometric analysis relative to control; type: cell-based
# How it was run: as §1
# [12] = target: Glycogen synthase kinase-3 beta (Homo sapiens) (UniProt P49841); experiment: Inhibition of GSK3B in human SKCO1 cells at 1 uM after 4 hrs using biotin labeled DIKPQNLLLDPDTAVLK probe by mass-spectrometric analysis relative to control; type: cell-based
# [13] = target: 5'-AMP-activated protein kinase catalytic subunit alpha-1 (Homo sapiens) (UniProt Q13131); experiment: Inhibition of AMPKa1 in human SKCO1 cells at 1 uM after 4 hrs using biotin labeled DLKPENVLLDAHMNAK probe by mass-spectrometric analysis relative to control; type: cell-based
# How it was run: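 Live SK-CO-1 cells were treated 4 h with compound at 1 μM or DMSO, then lysed. Lysates were labeled with a lysine-reactive ATP/ADP-biotin probe and analysed by mass spectrometry. Percent inhibition is the loss of probe-dependent recovery of the kinase peptide relative to DMSO.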
# [14] = target: Dual specificity mitogen-activated protein kinase kinase 1 (Homo sapiens) (UniProt Q02750); experiment: Inhibition of MAP2K1 in human SKCO1 cells at 1 uM after 4 hrs using biotin labeled IMHRDVKPSNILVNSR probe by mass-spectrometric analysis relative to control; type: cell-based
# How it was run: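 Live SK-CO-1 cells treated 4 h at 1 μM (DMSO control); cells lysed and lysates labeled with lysine-reactive ATP/ADP-biotin probe (KiNativ); probe-labeled kinase peptides quantified by mass spectrometry; inhibition expressed as percent reduction in probe-dependent recovery versus DMSO-treated cells.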
# [15] = target: Interleukin-1 receptor-associated kinase 1 (Homo sapiens) (UniProt P51617); experiment: Inhibition of IRAK1 in human SKCO1 cells at 1 uM after 4 hrs using biotin labeled AIQFLHQDSPSLIHGDIKSSNVLLDER probe by mass-spectrometric analysis relative to control; type: cell-based
# Interleukin-1 receptor-associated kinase 1 (Homo sapiens), sequence (P51617 whole entry, looked up): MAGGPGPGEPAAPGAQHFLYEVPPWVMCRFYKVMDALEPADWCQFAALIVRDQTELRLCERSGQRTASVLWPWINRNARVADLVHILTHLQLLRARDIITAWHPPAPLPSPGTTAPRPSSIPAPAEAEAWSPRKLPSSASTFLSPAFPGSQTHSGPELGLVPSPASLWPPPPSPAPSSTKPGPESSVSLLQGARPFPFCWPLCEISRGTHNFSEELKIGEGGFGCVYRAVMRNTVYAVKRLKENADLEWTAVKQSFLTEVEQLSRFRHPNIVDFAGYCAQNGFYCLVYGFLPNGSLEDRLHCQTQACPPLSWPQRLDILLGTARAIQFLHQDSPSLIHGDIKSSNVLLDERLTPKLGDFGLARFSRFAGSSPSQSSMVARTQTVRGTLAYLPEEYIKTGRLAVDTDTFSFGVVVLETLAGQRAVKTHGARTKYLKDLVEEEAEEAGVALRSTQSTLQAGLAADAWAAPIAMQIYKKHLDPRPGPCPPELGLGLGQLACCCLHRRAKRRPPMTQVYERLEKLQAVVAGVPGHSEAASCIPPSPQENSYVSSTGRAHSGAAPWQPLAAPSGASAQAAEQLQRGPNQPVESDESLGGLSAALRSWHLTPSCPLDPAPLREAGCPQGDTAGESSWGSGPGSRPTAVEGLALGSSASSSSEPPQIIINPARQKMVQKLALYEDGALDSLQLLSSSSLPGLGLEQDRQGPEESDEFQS
# Serine/threonine-protein kinase VRK2 (Homo sapiens), sequence (Q86Y07 whole entry): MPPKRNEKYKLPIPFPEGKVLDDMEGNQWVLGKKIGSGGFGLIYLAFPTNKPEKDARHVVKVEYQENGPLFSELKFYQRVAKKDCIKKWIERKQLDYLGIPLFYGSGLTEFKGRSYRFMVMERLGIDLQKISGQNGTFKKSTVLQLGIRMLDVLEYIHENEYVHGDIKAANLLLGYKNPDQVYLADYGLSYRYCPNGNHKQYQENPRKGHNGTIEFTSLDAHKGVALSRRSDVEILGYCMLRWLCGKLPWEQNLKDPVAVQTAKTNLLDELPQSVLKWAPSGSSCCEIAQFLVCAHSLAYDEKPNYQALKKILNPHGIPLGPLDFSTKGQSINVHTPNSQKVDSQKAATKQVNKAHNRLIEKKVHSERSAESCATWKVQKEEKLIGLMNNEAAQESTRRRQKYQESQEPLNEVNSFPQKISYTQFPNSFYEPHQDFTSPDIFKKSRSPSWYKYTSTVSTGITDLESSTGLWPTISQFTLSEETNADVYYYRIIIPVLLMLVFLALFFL
# Serine/threonine-protein kinase Nek4 (Homo sapiens), sequence (P51957 whole entry, looked up): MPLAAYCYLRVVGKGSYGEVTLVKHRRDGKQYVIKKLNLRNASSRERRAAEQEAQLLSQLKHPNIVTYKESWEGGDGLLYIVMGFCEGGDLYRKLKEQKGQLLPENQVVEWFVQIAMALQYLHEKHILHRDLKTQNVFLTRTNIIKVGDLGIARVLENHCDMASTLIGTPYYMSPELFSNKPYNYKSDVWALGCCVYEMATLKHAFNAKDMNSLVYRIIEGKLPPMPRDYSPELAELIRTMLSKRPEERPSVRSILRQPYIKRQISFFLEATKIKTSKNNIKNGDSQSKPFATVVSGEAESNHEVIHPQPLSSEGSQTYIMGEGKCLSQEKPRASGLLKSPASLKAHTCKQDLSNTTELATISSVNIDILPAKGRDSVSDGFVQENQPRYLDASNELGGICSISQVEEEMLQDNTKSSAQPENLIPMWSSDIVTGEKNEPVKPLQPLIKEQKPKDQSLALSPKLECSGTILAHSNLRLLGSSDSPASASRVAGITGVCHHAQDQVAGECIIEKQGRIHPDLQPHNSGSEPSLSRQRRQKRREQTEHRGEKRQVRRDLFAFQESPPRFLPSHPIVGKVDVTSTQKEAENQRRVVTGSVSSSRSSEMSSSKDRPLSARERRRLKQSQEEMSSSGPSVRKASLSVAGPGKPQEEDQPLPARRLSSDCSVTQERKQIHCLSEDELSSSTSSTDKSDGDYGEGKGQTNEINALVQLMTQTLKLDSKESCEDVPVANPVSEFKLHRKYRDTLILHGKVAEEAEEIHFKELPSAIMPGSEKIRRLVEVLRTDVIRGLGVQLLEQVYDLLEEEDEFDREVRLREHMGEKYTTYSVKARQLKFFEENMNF
# Cyclin-dependent kinase 18 (Homo sapiens), sequence (Q07002 whole entry): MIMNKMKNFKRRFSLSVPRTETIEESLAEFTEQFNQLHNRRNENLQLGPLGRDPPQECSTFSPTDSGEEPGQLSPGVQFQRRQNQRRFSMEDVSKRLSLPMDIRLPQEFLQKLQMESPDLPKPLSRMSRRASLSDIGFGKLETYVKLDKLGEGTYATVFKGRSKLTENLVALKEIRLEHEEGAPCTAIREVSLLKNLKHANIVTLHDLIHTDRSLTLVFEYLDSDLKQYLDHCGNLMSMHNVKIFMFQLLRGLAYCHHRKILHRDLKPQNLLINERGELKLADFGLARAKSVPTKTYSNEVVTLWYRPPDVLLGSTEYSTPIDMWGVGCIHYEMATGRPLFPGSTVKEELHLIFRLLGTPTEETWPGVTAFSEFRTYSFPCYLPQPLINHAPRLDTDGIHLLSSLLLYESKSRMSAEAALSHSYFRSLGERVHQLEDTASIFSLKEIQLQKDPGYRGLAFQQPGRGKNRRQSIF
# Dual specificity mitogen-activated protein kinase kinase 1 (Homo sapiens), sequence (Q02750 whole entry): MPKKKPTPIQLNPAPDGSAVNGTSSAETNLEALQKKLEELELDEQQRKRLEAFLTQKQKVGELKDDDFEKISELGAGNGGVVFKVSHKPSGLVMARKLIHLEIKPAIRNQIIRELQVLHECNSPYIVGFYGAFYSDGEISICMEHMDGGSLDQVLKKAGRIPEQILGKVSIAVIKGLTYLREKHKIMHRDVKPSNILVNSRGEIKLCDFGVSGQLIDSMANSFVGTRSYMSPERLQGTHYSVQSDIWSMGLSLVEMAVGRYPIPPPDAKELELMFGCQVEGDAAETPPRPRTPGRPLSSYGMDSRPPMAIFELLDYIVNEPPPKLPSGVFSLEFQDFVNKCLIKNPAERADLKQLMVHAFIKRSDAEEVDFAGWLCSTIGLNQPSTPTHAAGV
# Glycogen synthase kinase-3 beta (Homo sapiens), sequence (P49841 whole entry, looked up): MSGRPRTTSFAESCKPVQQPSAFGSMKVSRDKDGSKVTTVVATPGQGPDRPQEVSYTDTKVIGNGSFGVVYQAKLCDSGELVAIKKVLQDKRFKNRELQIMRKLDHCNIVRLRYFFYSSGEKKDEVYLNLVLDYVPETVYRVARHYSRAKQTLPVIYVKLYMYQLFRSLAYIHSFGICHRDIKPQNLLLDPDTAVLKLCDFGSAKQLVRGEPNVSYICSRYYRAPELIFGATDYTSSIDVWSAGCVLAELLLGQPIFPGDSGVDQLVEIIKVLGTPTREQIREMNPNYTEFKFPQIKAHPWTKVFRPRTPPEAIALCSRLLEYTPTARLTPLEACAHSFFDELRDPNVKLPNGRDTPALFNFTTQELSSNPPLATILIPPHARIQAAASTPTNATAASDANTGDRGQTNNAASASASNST
# Serine/threonine-protein kinase Chk2 (Homo sapiens), sequence (O96017 whole entry): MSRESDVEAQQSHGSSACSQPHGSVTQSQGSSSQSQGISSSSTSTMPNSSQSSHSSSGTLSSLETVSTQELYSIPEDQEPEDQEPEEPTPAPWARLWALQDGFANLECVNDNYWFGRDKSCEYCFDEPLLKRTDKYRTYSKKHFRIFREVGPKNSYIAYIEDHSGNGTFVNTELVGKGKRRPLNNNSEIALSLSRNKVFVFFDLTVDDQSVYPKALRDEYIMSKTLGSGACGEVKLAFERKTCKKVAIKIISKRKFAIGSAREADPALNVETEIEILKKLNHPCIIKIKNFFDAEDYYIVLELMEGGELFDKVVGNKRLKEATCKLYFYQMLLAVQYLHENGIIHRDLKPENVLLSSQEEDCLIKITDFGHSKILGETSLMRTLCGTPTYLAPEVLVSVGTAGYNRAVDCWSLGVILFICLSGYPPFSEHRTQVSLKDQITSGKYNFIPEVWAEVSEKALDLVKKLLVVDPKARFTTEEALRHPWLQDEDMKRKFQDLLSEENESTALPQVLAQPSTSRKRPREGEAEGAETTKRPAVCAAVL
# Serine/threonine-protein kinase PAK 2 (Homo sapiens), sequence (Q13177 whole entry): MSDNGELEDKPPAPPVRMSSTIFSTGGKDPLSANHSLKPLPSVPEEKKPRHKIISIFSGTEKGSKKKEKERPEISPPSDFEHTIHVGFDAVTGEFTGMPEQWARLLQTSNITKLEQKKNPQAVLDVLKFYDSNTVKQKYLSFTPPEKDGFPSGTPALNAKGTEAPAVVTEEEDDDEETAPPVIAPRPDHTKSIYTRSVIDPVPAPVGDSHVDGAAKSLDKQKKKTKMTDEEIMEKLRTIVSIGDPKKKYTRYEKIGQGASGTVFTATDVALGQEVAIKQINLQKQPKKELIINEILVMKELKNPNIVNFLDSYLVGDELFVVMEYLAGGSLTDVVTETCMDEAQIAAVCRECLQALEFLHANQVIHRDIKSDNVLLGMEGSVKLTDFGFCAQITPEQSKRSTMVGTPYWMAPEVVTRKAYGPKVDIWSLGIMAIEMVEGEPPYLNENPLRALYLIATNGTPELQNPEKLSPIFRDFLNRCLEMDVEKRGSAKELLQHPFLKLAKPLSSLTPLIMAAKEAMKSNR
# 5'-AMP-activated protein kinase catalytic subunit alpha-1 (Homo sapiens), sequence (Q13131 whole entry, looked up): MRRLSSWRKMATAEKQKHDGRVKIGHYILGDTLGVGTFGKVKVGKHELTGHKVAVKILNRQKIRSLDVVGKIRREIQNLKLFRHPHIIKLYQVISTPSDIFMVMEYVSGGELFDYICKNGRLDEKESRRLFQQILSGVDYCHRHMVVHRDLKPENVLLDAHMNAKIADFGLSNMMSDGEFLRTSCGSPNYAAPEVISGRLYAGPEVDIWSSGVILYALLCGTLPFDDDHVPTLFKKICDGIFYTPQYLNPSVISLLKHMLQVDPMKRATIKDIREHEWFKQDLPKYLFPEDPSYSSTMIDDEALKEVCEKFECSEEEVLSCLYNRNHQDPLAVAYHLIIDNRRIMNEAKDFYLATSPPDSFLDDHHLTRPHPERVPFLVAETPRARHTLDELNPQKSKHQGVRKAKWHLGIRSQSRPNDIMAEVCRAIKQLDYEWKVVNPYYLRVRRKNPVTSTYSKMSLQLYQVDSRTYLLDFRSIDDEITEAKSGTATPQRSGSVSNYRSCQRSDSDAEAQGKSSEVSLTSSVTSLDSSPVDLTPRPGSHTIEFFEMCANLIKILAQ
structure (smiles),measurement,setting,value
C=CC(=O)Nc1ccccc1Nc1nc(Nc2ccc(N3CCN(C)CC3)cc2)ncc1Cl,inhibition,[1],90.3%
same,inhibition,[2],28%
same,inhibition,[3],3.7%
same,inhibition,[4],62.7%
same,inhibition,[5],-8.6%
same,inhibition,[6],23.8%
same,inhibition,[7],8.5%
same,inhibition,[8],16.3%
same,inhibition,[9],94.4%
same,inhibition,[10],-0.3%
same,inhibition,[11],10.3%
same,inhibition,[12],-6.6%
same,inhibition,[13],76%
same,inhibition,[14],60%
same,inhibition,[15],38.2%
COc1cc(O)c2c(c1)/C=C/C[C@H](O)[C@H](O)C(=O)/C=C\C[C@H](C)OC2=O,inhibition,[1],90%
same,inhibition,[2],73.1%
same,inhibition,[3],21.2%
same,inhibition,[4],85.3%
same,inhibition,[5],-3.9%
same,inhibition,[6],18.9%
same,inhibition,[7],12.6%
same,inhibition,[8],45.5%
same,inhibition,[9],58.1%
same,inhibition,[10],-1.6%
same,inhibition,[11],20.4%
same,inhibition,[12],3%
same,inhibition,[13],33.6%
same,inhibition,[14],89.4%
same,inhibition,[15],-6%
C=CC(=O)Nc1ccccc1Oc1nc(Nc2cnn(CCOC)c2)ncc1Cl,inhibition,[1],31.2%
same,inhibition,[2],19.9%
same,inhibition,[3],21.9%
same,inhibition,[4],13.9%
same,inhibition,[5],3%
same,inhibition,[6],15.1%
same,inhibition,[7],-6.3%
same,inhibition,[8],14.3%
same,inhibition,[9],65.4%
same,inhibition,[10],9.3%
same,inhibition,[11],3.6%
same,inhibition,[12],17%
same,inhibition,[13],0.2%
same,inhibition,[14],-7.9%
same,inhibition,[15],-4.5%
